Data from ChEMBL document CHEMBL3817843, “Understanding Oxadiazolothiazinone Biological Properties: Negative Inotropic Activity versus Cytochrome P450-Mediated Metabolism” (J Med Chem, 2016).
Active and inactive are the calls of the source. The rule behind the calls is not given here.

Key:
Aorta [1] = experiment: Inhibition of diltiazem-induced vasorelaxant activity in potassium depolarized guinea pig aorta assessed as relaxation of calcium-induced contraction at 10^-6 M preincubated for 30 mins followed by diltiazem addition; type: functional, tissue-based; conditions: Cavia porcellus
Procedure, shortened: (§1)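 K+-depolarized (80 mM) guinea pig aortic strips contracted with calcium. Compound at 1 μM added 30 min before diltiazem, verapamil or nifedipine. Response expressed as percent change from control. Data given as mean ±, Student's t test.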

Left cardiac atrium [2] = experiment: Negative inotropic activity in potassium depolarized guinea pig left atrium assessed as EC50 for verapamil at 10^-8 M preincubated for 30 mins followed by verapamil addition; type: functional; conditions: Cavia porcellus
Procedure, shortened: (§2)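 Guinea pig left atria driven at 1 Hz. Pretreated with compound at 0.01 μM, added 30 min before diltiazem, verapamil or nifedipine. Blocker concentration−response curves analysed by probit (Litchfield and Wilcoxon), n = 6−7. Data given as mean ±, Student's t test.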

Aorta [3] = experiment: Vasorelaxant activity in potassium depolarized guinea pig aorta assessed as relaxation of calcium-induced contraction at 10^-6 M after 30 mins; type: functional, tissue-based; conditions: Cavia porcellus
Procedure, shortened: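 Guinea pig aortic strips depolarized with K+ (80 mM). Calcium-induced contraction measured; inhibition expressed as percent change from control, n = 3−5.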

Left cardiac atrium [4] = experiment: Negative inotropic activity against potassium depolarized guinea pig left atrium assessed as decrease in diltiazem EC50 at 10^-8 M preincubated for 30 mins followed by diltiazem addition relative to control; type: functional, Cavia porcellus
Procedure, shortened: (§3)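 Isolated guinea pig left atria, electrically driven at 1 Hz. The pretreatment agent (0.01 μM) was added to the bath 30 min before the L-type calcium channel blocker. Blocker concentration–response curves were then run to obtain the negative inotropic EC50, which was compared with the EC50 for the blocker alone. Data were compared by Student's t test.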

in vitro = conditions: human, liver microsomes
Left cardiac atrium [5] = experiment: Potentiation of nifedipine-induced negative inotropic activity in potassium depolarized guinea pig left atrium assessed as reduction in developed tension at 10^-8 M preincubated for 30 mins followed by nifedipine addition; type: functional; conditions: Cavia porcellus; procedure, shortened: as §2
Aorta [6] = experiment: Vasorelaxant activity in potassium depolarized guinea pig aorta assessed as inhibition of calcium-induced contraction at 10^-8 M preincubated for 30 mins followed by 50 uM diltiazem addition; type: functional, Cavia porcellus; set-up: scale not given: the % may be the effect or the level left
Aorta [7] = experiment: Vasorelaxant activity in potassium depolarized guinea pig aorta assessed as inhibition of calcium-induced contraction at 10^-6 M preincubated for 30 mins followed by 0.5 uM nifedipine addition; type: functional, Cavia porcellus; set-up: scale not given: the % may be the effect or the level left; procedure, shortened: as §1
Left cardiac atrium [8] = experiment: Negative inotropic activity in potassium depolarized guinea pig left atrium assessed as EC50 for diltiazem at 10^-8 M preincubated for 30 mins followed by diltiazem addition; type: functional; conditions: Cavia porcellus; procedure, shortened: as §2
Left cardiac atrium [9] = experiment: Potentiation of verapamil-induced negative inotropic activity in potassium depolarized guinea pig left atrium assessed as reduction in developed tension at 10^-8 M preincubated for 30 mins followed by verapamil addition; type: functional; conditions: Cavia porcellus; procedure, shortened: as §2
Left cardiac atrium [10] = experiment: Negative inotropic activity against potassium depolarized guinea pig left atrium assessed as decrease in verapamil EC50 at 10^-8 M preincubated for 30 mins followed by verapamil addition relative to control; type: functional, Cavia porcellus; procedure, shortened: as §3
Cytochrome P450 3A4 [11] = molecular target: T1, Cytochrome P450 3A4 (Homo sapiens, UniProt P08684); experiment: Inhibition of CYP3A4 in human liver microsomes using midazolam as substrate after 4 mins by LC-MS analysis
Aorta [12] = experiment: Inhibition of verapamil-induced vasorelaxant activity in potassium depolarized guinea pig aorta assessed as relaxation of calcium-induced contraction at 10^-8 M preincubated for 30 mins followed by verapamil addition; type: functional, tissue-based; conditions: Cavia porcellus
Cytochrome P450 3A4 [13] = molecular target: T1, Cytochrome P450 3A4; experiment: Inhibition of CYP3A4 in human liver microsomes using testosterone as substrate after 5 mins by LC-MS analysis
Liver microsome = experiment: Stability in human liver microsomes at 1 uM after 2 to 60 mins by LC-MS analysis in absence of NADPH

T1 sequence (P08684 whole entry): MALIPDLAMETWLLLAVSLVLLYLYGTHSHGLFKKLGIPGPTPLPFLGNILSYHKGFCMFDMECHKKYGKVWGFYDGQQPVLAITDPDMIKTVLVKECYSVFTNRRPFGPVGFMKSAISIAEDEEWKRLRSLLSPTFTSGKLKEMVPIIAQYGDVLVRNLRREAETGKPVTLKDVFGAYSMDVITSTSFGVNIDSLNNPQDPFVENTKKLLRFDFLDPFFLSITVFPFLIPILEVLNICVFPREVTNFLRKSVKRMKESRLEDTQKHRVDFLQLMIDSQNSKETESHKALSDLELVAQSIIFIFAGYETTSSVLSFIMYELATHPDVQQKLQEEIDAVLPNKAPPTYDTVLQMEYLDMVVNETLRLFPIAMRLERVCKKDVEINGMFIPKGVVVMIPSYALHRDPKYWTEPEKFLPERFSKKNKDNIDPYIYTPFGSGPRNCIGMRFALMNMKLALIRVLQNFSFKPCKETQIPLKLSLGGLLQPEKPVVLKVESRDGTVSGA

EC50 (Left cardiac atrium [2]): 50 nM
microsomal CLint at 1 µM (in vitro): 53 µL/min/mg
EC50 (Left cardiac atrium [8]): 270 nM
IC50 (Cytochrome P450 3A4 [11]): > 20000 nM
IC50 (Cytochrome P450 3A4 [13]): 19200 nM
Stability (Liver microsome): Stable
Structure (SMILES): CCOC1(c2ccc(Br)cc2)SC=C(C)n2c1noc2=O (stereo not given)
inhibition (Aorta [1]): Active
inhibition (Aorta [3]): inactive
fold change (FC) (Left cardiac atrium [4]): 3.3
Activity (Left cardiac atrium [5]): Active
Activity (Aorta [6]): 64%
Activity (Aorta [7]): 11%
Activity (Left cardiac atrium [9]): Active
fold change (FC) (Left cardiac atrium [10]): 12
inhibition (Aorta [12]): Active
